The source made the active and inactive calls. The calls are words filed in the database; no cut-off is given here.
Assays:
MDA-MB-231 [1] = experiment: Induction of cell cycle arrest in human MDA-MB-231 cells assessed as >G2 DNA content at 8 uM after 48 hrs by propidium iodide staining based flow cytometry; type: functional
How it was run: (§1)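 After 48 h of compound exposure, MDA-MB-231 cells were fixed, stained with propidium iodide and analysed by flow cytometry, with at least 3000 cells per population. Phase fractions (<G1, G1, S, G2/M, >G2) were compared with DMSO vehicle controls. Values are mean ± SD of 4 independent cell samples.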

MDA-MB-231 [2] = experiment: Cytotoxicity against human MDA-MB-231 cells after 48 hrs by MTT assay; type: functional, cell-based; settings: MDA-MB-231, 48 h
How it was run: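 MDA-MB-231 cells exposed to a range of compound concentrations for 48 h, then viability read by MTT. IC50 (50% cell death) obtained by non-linear regression to a sigmoidal dose-response function; mean ± SD of three independent experiments.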

MDA-MB-231 [3] = experiment: Induction of cell cycle arrest in human MDA-MB-231 cells assessed as accumulation at G2/M phase at 8 uM after 48 hrs by propidium iodide staining based flow cytometry; type: functional; how it was run: as §1
MDA-MB-231 [4] = experiment: Induction of cell cycle arrest in human MDA-MB-231 cells assessed as accumulation at G1 phase at 8 uM after 48 hrs by propidium iodide staining based flow cytometry; type: functional; how it was run: as §1
MDA-MB-231 [5] = experiment: Induction of cell cycle arrest in human MDA-MB-231 cells assessed as accumulation at S phase at 8 uM after 48 hrs by propidium iodide staining based flow cytometry; type: functional; how it was run: as §1
MDA-MB-231 [6] = experiment: Induction of cell cycle arrest in human MDA-MB-231 cells assessed as < G1 DNA content at 8 uM after 48 hrs by propidium iodide staining based flow cytometry; type: functional; how it was run: as §1
MDA-MB-231 [7] = experiment: Induction of cell cycle arrest in human MDA-MB-231 cells assessed as accumulation at G2/M phase at 15 uM after 48 hrs by propidium iodide staining based flow cytometry; type: functional; how it was run: as §1
MDA-MB-231 [8] = experiment: Induction of cell cycle arrest in human MDA-MB-231 cells assessed as reduction in accumulation at G1 phase at 15 uM after 48 hrs by propidium iodide staining based flow cytometry; type: functional; how it was run: as §1
MDA-MB-231 [9] = experiment: Induction of cell cycle arrest in human MDA-MB-231 cells assessed as reduction in accumulation at S phase at 15 uM after 48 hrs by propidium iodide staining based flow cytometry; type: functional; how it was run: as §1
MDA-MB-231 [10] = experiment: Induction of cell cycle arrest in human MDA-MB-231 cells assessed as >G2 DNA content at 15 uM after 48 hrs by propidium iodide staining based flow cytometry; type: functional; how it was run: as §1
MDA-MB-231 [11] = experiment: Induction of cell cycle arrest in human MDA-MB-231 cells assessed as < G1 DNA content at 15 uM after 48 hrs by propidium iodide staining based flow cytometry; type: functional; how it was run: as §1

| Structure (SMILES) | Activity (MDA-MB-231 [1]) | IC50 (MDA-MB-231 [2]) [µM] | Activity (MDA-MB-231 [3]) | Activity (MDA-MB-231 [4]) | Activity (MDA-MB-231 [5]) | Activity (MDA-MB-231 [6]) | Activity (MDA-MB-231 [7]) [%] | Activity (MDA-MB-231 [8]) | Activity (MDA-MB-231 [9]) | Activity (MDA-MB-231 [10]) | Activity (MDA-MB-231 [11]) |
| --- | --- | --- | --- | --- | --- | --- | --- | --- | --- | --- | --- |
| Clc1nc(Cl)c2scc(Br)c2n1 | inactive | 5.9 | inactive | inactive | inactive | inactive | – | – | – | – | – |
| Clc1nc(Cl)c2sccc2n1 | – | 9 | – | – | – | – | >70 | Active | Active | inactive | inactive |
